Residues, ends and D or L forms follow the SMILES beside them. *: point of attachment. AMC = Cc1cc(=O)oc2cc(N*)ccc12; Cbz = O=C(OCc1ccccc1)*
Experiments:
DUBs in HeLa lysates = assay: DUB-mediated hydrolysis of peptide reporters in HeLa lysates; format: biochemical; conditions: for V/K value (Vmax/Km): HeLa lysates 4 mg/mL, DMSO curves, Michaelis-Menten parameters
Summary of the method: (§1)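 Lysates (4 mg/mL protein, by NanoDrop) came from M-PER extraction of PBS-washed HeLa or OPM2 cells, clarified at 14,000 × g. Lysates were pre-treated 1 h with 20 or 50 μM PR-619 or DMSO, in 50 mM HEPES pH 7.4, 150 mM NaCl, 2 mM DTT, 0.02% Tween-20. Released AFC or AMC was read every 30 min for 6 h at 30°C. Rates were calibrated, and Km and vmax came from Michaelis-Menten fits.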

DUBs in OPM2 lysates = assay: DUB-mediated hydrolysis of peptide reporters in OPM2 lysates; format: biochemical
Summary of the method: as §1

[1] = tested on: DUBs in intact HeLa cells; assay: Enzyme-substrate kinetics in intact HeLa cells; format: cell-based
[2] = tested on: DUBs in intact OPM2 cells; assay: Direct visualization of DUB activity in intact OPM2 cells; format: cell-based; conditions: 50 μM peptide, 120 minutes, 37°C, DAPI filter
[3] = cited from earlier work
intact cells = conditions: cited from earlier work

Ac-RWVRVpGO(FAM)WIRQ-LVLRLRGG-AFC [Peptide 2]
Effect of DUB inhibition (PR-619) on rate data of the reporter (DUBs in HeLa lysates; HeLa lysates pre-treated 1 h with 0, 20, 50 μM PR-619): did not result in a significant effect

N#CSc1cc(SC#N)c(N)nc1N [PR-619]
Inhibition of DUB activity (residual activity) (DUBs in HeLa lysates; lysates treated with 50 μM PR-619, pre-treatment 1 h, HeLa lysates): incomplete inhibition | Inhibition of DUB activity (residual activity) (DUBs in OPM2 lysates; lysates treated with 50 μM PR-619, pre-treatment 1 h, OPM2 lysates): incomplete inhibition

Cc1cc(=O)oc2cc(NC(=O)CNC(=O)CNC(=O)[C@H](CCCNC(=N)N)NC(=O)[C@H](CC(C)C)NC(=O)OCc3ccccc3)ccc12 [Peptide 3, Z-Leu-Arg-Gly-Gly-AMC] (Cbz-LRGG-{AMC})
Reaction rates in intact cells ([1]; intact HeLa cells incubated with varying peptide concentrations for 6 h): not significantly different from zero | V/K value (Vmax/Km) (DUBs in HeLa lysates): 0.00021 min⁻¹ | Intracellular fluorescence signal from DUB-mediated hydrolysis [2]: did not produce a detectable signal

RWVRVpGRWIRQ [RWRWR]
half-life in HeLa lysates [3]: 7 h | Incubation time sufficient to deliver the CPP into intact cells (intact cells): 10 min | Time to penetrate intact cells (intact cells): ≤ 10 min

Ac-RWVRVpGO(FAM)WIRQ-LRGG-AFC [Peptide 1]
Si,max, intracellular saturation concentration (model) ([1]; calculated from a, b, c, d, nintact with Eq. 7, HeLa cells): 1.28 µM | S0,50, external solution concentration at half-saturation level (model) ([1]; calculated from a, b, c, d, nintact with Eq. 8, HeLa cells): 55.1 µM | nintact (Hill coefficient) ([1]; intact HeLa cells, Hill model fit): 6.8 | (V/K) intact ([1]; intact HeLa cells, from Hill parameters, unit not given): 1.38*10^−5 | V/K value (Vmax/Km) (DUBs in HeLa lysates): 0.00212 min⁻¹ | Intracellular fluorescence signal from DUB-mediated hydrolysis [2]: showed an increase in intracellular fluorescence | Uninhibited reaction rates in OPM2 lysates, comparison (DUBs in OPM2 lysates; OPM2 lysates 4 mg/mL, no inhibitor, p<10^−4): significantly higher than Peptide 3
